Assay results of several laboratories.
Lines come from different studies, so protocols differ. Converted amounts (≈) assume the structure as drawn.
Organism: Staphylococcus aureus

For `c1ccc2[nH]c(-c3ccc4c(c3)OCO4)nc2c1`, the MIC was 256 µg/mL (≈ 1070 µM) (microbial growth, broth dilution; ATCC43300 MRSA; drug-resistant strain).
`CC1(C)S[C@@H]2[C@H](NC(=O)[C@H](N)c3ccccc3)C(=O)N2[C@H]1C(=O)O` gave an inhibition zone of 35 mm (microbial growth, well diffusion; ATCC25923; 60000 µg/mL).
`c1ccc2[nH]c(-c3ccncc3)nc2c1` has an MIC of 256 µg/mL (≈ 1310 µM) (microbial growth, broth dilution; ATCC43300 MRSA; drug-resistant strain).
`CC(=O)Oc1cccc2c1[nH]c1c(C3=C[C@@]4(OC(C)=O)CC/C=C\CCCCN5CC[C@@H]3[C@]3(C[C@@H]6/C=C\CCCCN6[C@H]34)C5)nccc12` gave an MFC of greater than 20 µg/mL (microbial killing; MRSA; drug-resistant strain).
`CC1(c2ccccc2O)Nn2c(nc(-c3ccc(Cl)cc3)c(C#N)c2=O)N1C(Cc1c[nH]c2ccccc12)C(=O)O` (stereo not shown) has an MBC of 100 µg/mL (microbial killing; drug-resistant strain).
The MBC of `Cc1c(NN=C(C#N)C2=NC(=O)CS2)c(=O)n(-c2ccccc2)n1C` is reported as 1 µg/mL (microbial killing, broth dilution).
`CC1(C)CC[C@]2(C(=O)O)CC[C@]3(C)C(=CC[C@@H]4[C@@]5(C)CC[C@H](O)C(C)(C)[C@@H]5CC[C@]43C)[C@@H]2C1` gave an MIC of 128 µg/mL (≈ 280 µM) (microbial growth; ATCC29213).
`Cc1ccc2nc(-c3ccc([N+](=O)[O-])cc3)n(Cc3ccccc3)c2c1` gave an MIC of 16 µg/mL (≈ 46.6 µM) (microbial growth, broth dilution; ATCC43300 MRSA; drug-resistant strain).
With `O=C(Sc1cccccc1=O)c1ccccc1` the MIC80 was 13.2 µM (≈ 3.2 µg/mL) (microbial growth, broth dilution; ATCC29213).
With `CCOC(=O)C1=C(C)N2NC(c3ccccc3O)N(C(Cc3c[nH]c4ccccc34)C(=O)O)C2=NC1c1ccc(Cl)cc1` (stereo not shown) the MBC was 100 µg/mL (microbial killing; drug-resistant strain).
`O=C(O)c1cn(C2CC2)c2cc(N3CCNCC3)c(F)cc2c1=O` gave an IC50 of 0.13 µg/mL (≈ 0.392 µM) (microbial growth; ATCC29213).
For `CSc1ccc(-c2nc3ccccc3[nH]2)cc1`, the MIC was 32 µg/mL (≈ 133 µM) (microbial growth, broth dilution; ATCC43300 MRSA; drug-resistant strain).
With `O[C@]12C=C(c3nccc4c3[nH]c3ccccc34)[C@@H]3CCN(CCCC/C=C\CC1)C[C@@]31C[C@@H]3/C=C\CCCCN3[C@H]12` the IC50 was 0.7 µg/mL (≈ 1.28 µM) (microbial growth; MRSA; drug-resistant strain).
For `COc1ccccc1Nc1cccc2nccnc12`, the EC50 was 20 µM (microbial growth; RN4220).
With `Cc1ccc2nc(-c3ccc(Cl)c(Cl)c3)n(Cc3ccccc3)c2c1` the MIC was 32 µg/mL (≈ 87.1 µM) (microbial growth, broth dilution; ATCC43300 MRSA; drug-resistant strain).
The inhibition zone of `O=C(O)c1cn(C2CC2)c2cc(N3CCNCC3)c(F)cc2c1=O` is reported as 25 mm (microbial growth; SG511; 5 µg/mL, 20 h).
`O=C(O)c1cn(C2CC2)c2cc(N3CCNCC3)c(F)cc2c1=O` has an MBC of 0.019 µg/mL (microbial killing).
For `CN(C)c1ccc(-c2nc3ccccc3[nH]2)cc1`, the MIC was 128 µg/mL (≈ 539 µM) (microbial growth, broth dilution; ATCC43300 MRSA; drug-resistant strain).
`CN[C@H](CC(C)C)C(=O)N[C@H]1C(=O)N[C@@H](CC(N)=O)C(=O)N[C@H]2C(=O)N[C@H]3C(=O)N[C@H](C(=O)N[C@H](C(=O)O)c4cc(O)cc(O)c4-c4cc3ccc4O)[C@H](O)c3ccc(c(Cl)c3)Oc3cc2cc(c3O[C@@H]2O[C@H](CO)[C@@H](O)[C@H](O)[C@H]2O[C@H]2C[C@](C)(N)[C@H](O)[C@H](C)O2)Oc2ccc(cc2Cl)[C@H]1O` has an MBC of 2 µM (microbial killing, broth dilution; ATCC6538).
